Test results reported in ChEMBL document CHEMBL1136453, “New classes of antibacterial oxazolidinones with C-5, methylene O-linked heterocyclic side chains” (2003).
≈ marks a conversion by molar mass, not a printed value.

Columns and labels:
[1] = tested on: Enterococcus faecalis; experiment: In vitro minimum inhibitory concentration against Enterococcus faecalis; type: functional
Procedure, shortened: (§1)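 Agar dilution per NCCLS protocol with doubling dilutions from 128 to 0.008 mg/L, incubated at 37 °C. Strains came from an in-house culture collection. MIC reported in mg/L.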

[2] = tested on: Streptococcus pyogenes; experiment: In vitro minimum inhibitory concentration against Streptococcus pyogenes penicillin sensitive; type: functional; procedure, shortened: as §1
[3] = In vivo antibacterial activity against Staphylococcus aureus after intravenous administration (5 mg/kg) in mice using (MTT) mouse thigh test
[4] = tested on: Staphylococcus aureus; experiment: In vitro minimum inhibitory concentration against Staphylococcus aureus MRQR; type: functional
[5] = tested on: Staphylococcus aureus; experiment: In vitro minimum inhibitory concentration against coagulase negative Staphylococcus aureus methicillin resistant (CNSMR); type: functional
[6] = tested on: Staphylococcus aureus; experiment: In vivo antibacterial activity against Staphylococcus aureus after intravenous administration (10 mg/kg) in mice using (MTT) mouse thigh test
[7] = tested on: Staphylococcus aureus; experiment: In vitro minimum inhibitory concentration against Staphylococcus aureus Oxford; type: functional; settings: Staphylococcus aureus; read-out: MIC

SMILES	MIC [1]	MIC [2]	Activity [3]	MIC [4]	MIC [5]	Activity [6]	MIC [7]
O=C1O[C@@H](COc2ccsn2)CN1c1ccc(C2=CCOCC2)c(F)c1	0.5 µg/mL (≈ 1.33 µM)	0.5 µg/mL (≈ 1.33 µM)	0.01	0.25 µg/mL (≈ 0.664 µM)	0.25 µg/mL (≈ 0.664 µM)	0.21	0.25 µg/mL (≈ 0.664 µM)
CC(=O)NC[C@H]1CN(c2ccc(C3=CCOCC3)c(F)c2)C(=O)O1	0.13 µg/mL (≈ 0.389 µM)	0.13 µg/mL (≈ 0.389 µM)	0.6	0.25 µg/mL (≈ 0.748 µM)	0.13 µg/mL (≈ 0.389 µM)	1.34	0.13 µg/mL (≈ 0.389 µM)
O=C1O[C@@H](COc2cccc[n+]2[O-])CN1c1ccc(C2=CCOCC2)c(F)c1	> 128 µg/mL	> 128 µg/mL	–	> 128 µg/mL	–	–	> 128 µg/mL
N#CCCS(=O)(=O)C[C@H](O)C(=O)N1CC=C(c2c(F)cc(N3C[C@H](COc4ccon4)OC3=O)cc2F)CC1	1 µg/mL (≈ 1.77 µM)	0.5 µg/mL (≈ 0.883 µM)	–	0.5 µg/mL (≈ 0.883 µM)	0.5 µg/mL (≈ 0.883 µM)	–	0.25 µg/mL (≈ 0.441 µM)
O=C(C(CO)Cn1cncn1)N1CC=C(c2c(F)cc(N3C[C@H](COc4ccon4)OC3=O)cc2F)CC1 (stereo partly specified)	2 µg/mL (≈ 3.77 µM)	1 µg/mL (≈ 1.89 µM)	0.25	1 µg/mL (≈ 1.89 µM)	1 µg/mL (≈ 1.89 µM)	0.5	0.5 µg/mL (≈ 0.943 µM)
O=C1O[C@@H](COc2ccon2)CN1c1ccc(C2=CCN(CCO)CC2)c(F)c1	8 µg/mL (≈ 19.8 µM)	2 µg/mL (≈ 4.96 µM)	–	8 µg/mL (≈ 19.8 µM)	4 µg/mL (≈ 9.92 µM)	–	4 µg/mL (≈ 9.92 µM)
CN1CC=C(c2c(F)cc(N3C[C@H](COc4ccon4)OC3=O)cc2F)CC1	4 µg/mL (≈ 10.2 µM)	1 µg/mL (≈ 2.56 µM)	–	2 µg/mL (≈ 5.11 µM)	2 µg/mL (≈ 5.11 µM)	–	2 µg/mL (≈ 5.11 µM)
O=C1O[C@@H](COc2ccccn2)CN1c1ccc(C2=CCOCC2)c(F)c1	2 µg/mL (≈ 5.4 µM)	2 µg/mL (≈ 5.4 µM)	0	1 µg/mL (≈ 2.7 µM)	1 µg/mL (≈ 2.7 µM)	0.15	0.5 µg/mL (≈ 1.35 µM)
O=C([C@@H](O)CO)N1CC=C(c2ccc(N3C[C@H](COc4ccon4)OC3=O)cc2F)CC1	1 µg/mL (≈ 2.24 µM)	0.5 µg/mL (≈ 1.12 µM)	0.63	0.5 µg/mL (≈ 1.12 µM)	0.5 µg/mL (≈ 1.12 µM)	1.04	0.25 µg/mL (≈ 0.559 µM)
O=C1O[C@@H](COc2ccon2)CN1c1ccc(C2=CCN(C(=S)CO)CC2)c(F)c1	0.5 µg/mL (≈ 1.15 µM)	0.25 µg/mL (≈ 0.577 µM)	-0.01	0.5 µg/mL (≈ 1.15 µM)	0.25 µg/mL (≈ 0.577 µM)	0.07	0.25 µg/mL (≈ 0.577 µM)
O=C([C@@H](O)CO)N1CC=C(c2ccc(N3C[C@H](COc4cnsn4)OC3=O)cc2F)CC1	0.25 µg/mL (≈ 0.538 µM)	0.13 µg/mL (≈ 0.28 µM)	0.42	0.13 µg/mL (≈ 0.28 µM)	0.13 µg/mL (≈ 0.28 µM)	1.11	0.06 µg/mL (≈ 0.129 µM)
CC(=O)N1CC=C(c2ccc(N3C[C@H](COc4ccon4)OC3=O)cc2F)CC1	1 µg/mL (≈ 2.49 µM)	1 µg/mL (≈ 2.49 µM)	0.17	0.5 µg/mL (≈ 1.25 µM)	0.5 µg/mL (≈ 1.25 µM)	0.81	0.5 µg/mL (≈ 1.25 µM)
O=C1O[C@@H](COc2ccncc2)CN1c1ccc(C2=CCOCC2)c(F)c1	64 µg/mL (≈ 173 µM)	64 µg/mL (≈ 173 µM)	–	32 µg/mL (≈ 86.4 µM)	32 µg/mL (≈ 86.4 µM)	–	16 µg/mL (≈ 43.2 µM)
Cc1cccc(OC[C@H]2CN(c3ccc(C4=CCOCC4)c(F)c3)C(=O)O2)n1	> 128 µg/mL	> 128 µg/mL	–	> 128 µg/mL	–	–	> 128 µg/mL
O=C1O[C@@H](COc2ccncn2)CN1c1ccc(C2=CCOCC2)c(F)c1	4 µg/mL (≈ 10.8 µM)	4 µg/mL (≈ 10.8 µM)	0.23	2 µg/mL (≈ 5.39 µM)	2 µg/mL (≈ 5.39 µM)	0.34	1 µg/mL (≈ 2.69 µM)
O=C1O[C@@H](COc2ccccc2)CN1c1ccc(C2=CCOCC2)c(F)c1	> 128 µg/mL	> 128 µg/mL	–	> 128 µg/mL	–	–	> 128 µg/mL
O=C(C(CO)CO)N1CC=C(c2c(F)cc(N3C[C@H](COc4ccon4)OC3=O)cc2F)CC1	1 µg/mL (≈ 2.09 µM)	0.5 µg/mL (≈ 1.04 µM)	0.37	0.5 µg/mL (≈ 1.04 µM)	0.5 µg/mL (≈ 1.04 µM)	0.41	0.5 µg/mL (≈ 1.04 µM)
Cc1cccnc1OC[C@H]1CN(c2ccc(C3=CCOCC3)c(F)c2)C(=O)O1	32 µg/mL (≈ 83.2 µM)	8 µg/mL (≈ 20.8 µM)	–	16 µg/mL (≈ 41.6 µM)	16 µg/mL (≈ 41.6 µM)	–	8 µg/mL (≈ 20.8 µM)
N#Cc1ccc(OC[C@H]2CN(c3ccc(C4=CCOCC4)c(F)c3)C(=O)O2)nc1	> 128 µg/mL	> 128 µg/mL	–	> 128 µg/mL	–	–	> 128 µg/mL
O=C1O[C@@H](COc2cccnn2)CN1c1ccc(C2=CCOCC2)c(F)c1	4 µg/mL (≈ 10.8 µM)	2 µg/mL (≈ 5.39 µM)	–	2 µg/mL (≈ 5.39 µM)	2 µg/mL (≈ 5.39 µM)	–	2 µg/mL (≈ 5.39 µM)
